Assay results taken from ChEMBL document CHEMBL4041494, “Simple synthesis of endophenazine G and other phenazines and their evaluation as anti-methicillin-resistant Staphylococcus aureus agents” (Eur J Med Chem, 2017).
≈ marks a conversion by molar mass, not a printed value. Calls of active or inactive are those of the source. The rule behind the calls is not given here.

Key:
[1] = system: Staphylococcus aureus; assay: Antibacterial activity against methicillin-resistant Staphylococcus aureus after 24 hrs by broth microdilution assay
[2] = system: Staphylococcus aureus; assay: Antibacterial activity against methicillin-resistant Staphylococcus aureus LAC JE2 after 24 hrs by broth microdilution assay; format: functional; conditions: LAC JE2, 24 h
Method in brief: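 Broth microdilution per ASM Clinical Microbiology Procedures Handbook (3rd ed.). Compound stock at pH 7, serial 2-fold dilutions in cation-adjusted Mueller Hinton II broth with 5% DMSO. Inoculum from direct colony suspension at 0.5 McFarland, 10 ul per well. Static incubation at 37°C for 24 h. MIC is the lowest concentration with no visible growth. Vancomycin positive control, medium-only negative control.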

[3] = system: Staphylococcus aureus; assay: Induction of membrane disruption in methicillin-resistant Staphylococcus aureus LAC JE2 at 1 to 10 times MIC by propidium iodide staining based confocal microscopic method; format: functional
[4] = system: Staphylococcus aureus; assay: Induction of membrane disruption in methicillin-resistant Staphylococcus aureus LAC JE2 at 1 to 10 times MIC measured at 15 mins interval for 4 hrs by propidium iodide staining based fluorescence assay; format: functional
Method in brief: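 S. aureus JE2 resuspended in PBS to OD600 1.0 and treated with 1X, 2X or 10X MIC. Propidium iodide fluorescence (RFU) read in a plate reader every 15 min for 4 h.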

[5] = system: Staphylococcus aureus; assay: Bacteriostatic activity against methicillin-resistant Staphylococcus aureus LAC JE2 at 10 times MIC by serial dilution method; format: functional
Method in brief: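 Overnight culture diluted 1:1000 into fresh CAMHB and grown 2 h at 37°C with agitation. 1-ml aliquots then treated with 10X MIC of compound. Samples taken every 2 h, and viability counted by serial dilution and plating on tryptic soy agar.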

[6] = system: HaCaT; assay: Cytotoxicity against human HaCaT cells assessed as reduction in cell viability by CellTiter blue assay; format: cell-based
Method in brief: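 HaCaT keratinocytes. Compound dissolved in 2:3 NaOH (0.01 M)/DMSO, diluted in DMEM with 10% FBS and 1% penicillin-streptomycin to 4 mM top concentration (3% DMSO), then serially diluted in DMEM. Viability read by CellTiter-Blue, following resazurin absorbance change on a spectrophotometer. Absorbance plotted against concentration and IC50 calculated.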

[7] = species: Equus caballus; assay: Induction of equine heart cytochrome-c reduction at 25 to 100 uM measured for 900 sec at 30 sec time interval in presence of NADPH by photospectrometric method; format: functional
Method in brief: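 Compound stock 10 mM in 95% DMSO/5% 0.1 M NaOH, diluted in DPBS to 200 μM and serially diluted, keeping 5% DMSO/NaOH. NADPH 100 μM, then cytochrome c 20 μM added. Absorbance at 550 nm read, with 700 nm as baseline correction. Controls: cyt-c alone, cyt-c plus NADPH, and buffer alone.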

[8] = Induction of ROS generation at 0.11 to 0.55 mM measured for 500 sec at 30 sec time interval in presence of NADPH by ABDA staining based photospectrometric method
Method in brief: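 Compound 10 mM in 95% DMSO/5% 0.1 M NaOH, serially diluted keeping 5% DMSO/NaOH in DPBS. NADPH 100 μM and ABDA 5 μM final added. Superoxide followed as ABDA decay at 479 nm. Triplicate per concentration. Controls: ABDA alone in buffer, and buffer alone.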

[9] = Induction of ROS generation by HPF staining based flow cytometry

With O=C(O)c1cccc2nc3ccccc3nc12 [PHENAZINE-1-CARBOXYLIC ACID] the MIC [1] was 64 mg/L (≈ 285 µM).

For O=C(O)c1cccc2nc3cccc(F)c3nc12, the MIC [2] was 64 mg/L (≈ 264 µM).

In the case of COC(=O)c1cccc2nc3cccc(Br)c3nc12, the MIC [2] is reported as 128 mg/L (≈ 404 µM).

For CS(=O)(=O)NC(=O)c1cccc2nc3cccc(Cl)c3nc12, the Activity [3] was “inactive”, the Activity [4] was “inactive” and the Activity [5] was “Active”. For the same compound, the IC50 [6] was 193 µM, the Activity [7] was “Active” and the MIC [2] was 2 mg/L (≈ 5.96 µM). The Activity [8] was “inactive” and the Activity [9] was “inactive”.

For N#Cc1cccc2nc3cccc(Br)c3nc12, the MIC [2] was > 128 mg/L.

COC(=O)c1cccc2nc3cccc(/C=C/C(C)(C)O)c3nc12 gave an MIC [2] of 128 mg/L (≈ 397 µM).

For CS(=O)(=O)NC(=O)c1cccc2nc3cccc(Br)c3nc12, the IC50 [6] was 118 µM and the MIC [2] was 4 mg/L (≈ 10.5 µM).

For Cc1cccc2nc3cccc(C(=O)O)c3nc12, the MIC [2] was 32 mg/L (≈ 134 µM).

In the case of COC(=O)c1cccc2nc3c(Br)cccc3nc12, the MIC [2] is reported as > 128 mg/L.

Work on O=C(O)c1cccc2nc3cccc(Cl)c3nc12 yielded an MIC [2] of 16 mg/L (≈ 61.9 µM).

For CN(C)C(=O)c1cccc2nc3cccc(Br)c3nc12, the MIC [2] was > 128 mg/L.

CC(C)(O)/C=C/c1cccc2nc3c(C(=O)O)cccc3nc12 showed an MIC [2] of 128 mg/L (≈ 415 µM).

With CN(C)C(=O)c1cccc2nc3c(/C=C/C(C)(C)O)cccc3nc12 the Activity [7] was “Active” and the MIC [2] was > 128 mg/L.

With NC(=O)c1cccc2nc3cccc(F)c3nc12 the MIC [2] was > 128 mg/L.

Work on O=C(O)c1cccc2nc3c(Br)cccc3nc12 yielded an MIC [2] of 128 mg/L (≈ 422 µM).

Work on NC(=O)c1cccc2nc3ccccc3nc12 yielded an MIC [1] of 64 mg/L (≈ 287 µM).

For COC(=O)c1cccc2nc3ccccc3nc12, the MIC [1] was 128 mg/L (≈ 537 µM).

With O=C(O)c1cccc2nc3cc(Br)ccc3nc12 the MIC [2] was 64 mg/L (≈ 211 µM).

Work on O=C(O)c1cccc2nc3cccc(Br)c3nc12 yielded an IC50 [6] of 345 µM and an MIC [2] of 32 mg/L (≈ 106 µM).

With COC(=O)c1cccc2nc3c(/C=C/C(C)(C)O)cccc3nc12 the MIC [2] was 128 mg/L (≈ 397 µM).

Compound COC(=O)c1cccc2nc3cccc(C)c3nc12 has an MIC [2] of 64 mg/L (≈ 254 µM).

With CN(C)C(=O)c1cccc2nc3cccc(/C=C/C(C)(C)O)c3nc12 the MIC [2] was > 128 mg/L.

With CC(C)(O)/C=C/c1cccc2nc3cccc(C#N)c3nc12 the MIC [2] was 128 mg/L (≈ 442 µM).

In the case of CC(C)(O)CCc1cccc2nc3cccc(C(=O)O)c3nc12, the MIC [2] is reported as 64 mg/L (≈ 206 µM).

In the case of CC(C)(O)/C=C/c1cccc2nc3cccc(C(=O)O)c3nc12, the Activity [3] is reported as “inactive”, the Activity [4] is reported as “inactive” and the Activity [5] is reported as “Active”. For the same compound, the IC50 [6] was 306 µM, the Activity [7] was “Active” and the MIC [2] was 32 mg/L (≈ 104 µM). For the same compound, the Activity [8] was “inactive” and the Activity [9] was “inactive”.
